Results published in paper PMC7485944 (Clinical and Translational Science, 2020).
Values joined by “and” are separate entries in the source; they are usually repeats but may differ in a detail not shown here. Equal values may be shown once. Read-outs that look alike come from different tables or passages of the source.

How the values were obtained:
[1] = tested on: OATP1B1; details: following a single 600 mg dose; cited from earlier work
[2] = tested on: OATP1B3; details: following a single 600 mg dose; cited from earlier work
[3] = tested on: OATP2B1; details: cited from earlier work
[4] = type: in vivo, human
Method in brief: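 Same crossover dosing (saline or 600 mg inhibitor i.v. over 30 min, then 4 mg s.c. fasting). Plasma was sampled from 5 min to 36 h post-dose and stored at −25°C. Quantification used validated LC-MS/MS (LLOQ 1.00 ng/mL; linear 1.00–2,000 ng/mL). Noncompartmental analysis: AUC0–t by linear trapezoidal rule; AUC0–∞ adds Ct/λz; CL/F = Dose/AUC0–∞. Treatment effect given as geometric mean ratios with 90% CI.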

[5] = Safety and tolerability evaluation of study treatments in healthy subjects; type: in vivo, human; details: for Number of AEs reported: 14 subjects
Method in brief: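 Randomized, double-blind, two-period crossover in healthy adults with a 7–10 day washout. Each period gave 100 mL saline or 600 mg OATP inhibitor i.v. over 30 min, with bags and lines covered. This was followed by 4 mg test compound s.c. in the thigh under fasting. Monitoring throughout covered AEs, serious AEs, physical exam, vital signs, 12-lead ECG, body weight, clinical chemistry, hematology and coagulation.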

[6] = tested on: OATP1B1; details: in vitro; ref Idorsia Pharmaceuticals, data on file; cited from earlier work
[7] = tested on: OATP1B3; details: in vitro; ref Idorsia Pharmaceuticals, data on file; cited from earlier work
[8] = tested on: MRP2; details: in vitro; ref Idorsia Pharmaceuticals, data on file; cited from earlier work
[9] = ref Idorsia Pharmaceuticals, data on file; cited from earlier work
[10] = cited from earlier work
[11] = tested on: platelet inhibition; details: single s.c. doses of 8 and 16 mg, postdose; cited from earlier work
[12] = cited from earlier work; remark: listed apart in the source
[13] = cited from earlier work; remark: listed apart in the source
[14] = 600 mg rifampin i.v. before 4 mg selatogrel s.c.
[15] = Treatment A: placebo + 4 mg selatogrel s.c., n = 13
[16] = Treatment B: 600 mg rifampin i.v. + 4 mg selatogrel s.c., n = 13
[17] = treatment B (rifampin) / A (placebo), n = 13

For `CO[C@H]1/C=C/O[C@@]2(C)Oc3c(C)c(O)c4c(O)c(c(/C=N/N5CCN(C)CC5)c(O)c4c3C2=O)NC(=O)/C(C)=C\C=C\[C@H](C)[C@H](O)[C@@H](C)[C@@H](O)[C@@H](C)[C@H](OC(C)=O)[C@@H]1C` [rifampin], the “Inhibition of OATP1B1” value [1] is listed as “potent inhibitor”, the “Inhibition of OATP1B3” value [2] is listed as “potent inhibitor” and the “Inhibition of OATP2B1” value [3] is listed as “not a potent inhibitor”.

For `CCCCOC(=O)N1CCN(C(=O)[C@H](CP(=O)(O)O)NC(=O)c2cc(N3CC[C@H](OC)C3)nc(-c3ccccc3)n2)CC1` [selatogrel, 4‐((R)‐2‐{[6‐((S)‐3‐Methoxypyrrolidin‐1‐yl)‐2‐phenylpyrimidine‐4‐carbonyl]amino}‐ 3‐phosphonopropionyl)piperazine‐1‐carboxylic Acid Butyl Ester], the “Decrease of CL/F with rifampin” value [4, 14] was ~ 30%, the “Decrease of Vd/F with rifampin” value [4, 14] was ~ 30% and the “Increase of AUC0–t with rifampin compared with placebo” value [4, 14] was 44%. For the same molecule, the “Increase of AUC0–∞ with rifampin compared with placebo” value [4, 14] was 43% and ~40%, the “Increase of Cmax with rifampin compared with placebo” value [4, 14] was 19% and ~ 20% and the “AUC0–t, geometric mean” value [4, 15] was 0.2737 µg·h/mL. For the same molecule, the “AUC0–∞, geometric mean” value [4, 15] was 0.2798 µg·h/mL, the “CL/F, geometric mean” value [4, 15] was 14.3 L/h and the “AUC0–t, geometric mean” value [4, 16] was 0.3926 µg·h/mL. For the same molecule, the “AUC0–∞, geometric mean” value [4, 16] was 0.3987 µg·h/mL, the “CL/F, geometric mean” value [4, 16] was 10.0 L/h and the “AUC0–t, geometric mean ratio B/A” value [4, 17] was 1.44. The “AUC0–∞, geometric mean ratio B/A” value [4, 17] was 1.43, the “CL/F, geometric mean ratio B/A” value [4, 17] was 0.70 and the “Cmax, geometric mean ratio B/A” value [4, 17] was 1.19. The “Vd/F, geometric mean ratio B/A” value [4, 17] was 0.68, the “t 1/2, geometric mean ratio B/A” value [4, 17] was 0.97 and the “Intensity of AEs” value ([5]; both treatment periods) was “mild”. The “Serious adverse events or AEs leading to discontinuation” value ([5]; both treatment periods) was “No serious adverse events or AEs leading to study discontinuation”, the “Overall safety and tolerability” value ([5]; selatogrel 4 mg s.c. after rifampin or matching placebo) was “safe and well‐tolerated” and the “Number of AEs reported” value ([5]; selatogrel 4 mg s.c. with 600 mg rifampin i.v. (treatment B)) was 17. The “Number of AEs reported” value ([5]; selatogrel 4 mg s.c. with placebo (treatment A)) was 8, the “Number of AEs considered related to study treatment” value ([5]; treatment period A (placebo + selatogrel)) was 1 and the “Substrate of OATP1B1” value [6] was “substrate”. The “Substrate of OATP1B3” value [7] was “substrate”, the “Substrate of MRP2” value [8] was “substrate” and the transcellular permeability [9] was 0.2 10^−6 cm/seconds. For the same molecule, the Exposure dose proportionality ([10]; dose range 1–32 mg) was “dose‐proportional exposure”, the “Safety and tolerability in single-ascending dose study” value ([10]; dose range 1–32 mg) was “safe and well‐tolerated” and the “Time of absorption after s.c. administration” value ([10]; s.c.) was 30 to 45 min. The elimination half-life ([10]; s.c.) was 2 to 9 h, the “Time to reversal of pharmacodynamic effect” value [11] was at most 24 h and the Plasma protein binding [12] was “highly bound to plasma proteins”. The Route of elimination [13] was “mainly eliminated unchanged via the biliary route”.
